B1: tRNA (parent)
chain: GUUCCGUUGGCGUAAUGGUAACGCGUCUCCCUCCUAAGGAGAAGACUGCGGGUUCGAGUCCCGUACGGAACG

Fewer inactive variants are shown than the library holds.

The variants in this data set derive from B1. Nature of the data set: yeast fitness relative to wild type (ratio to wild type); higher = fitter; tRNA-Arg(CCU), competitive growth, 37 C, YPD. Summed up: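 The tRNA-Arg(CCU) gene variants were made by chemical synthesis with a 3% per-site mutation rate at 69 sites and inserted at the native genomic locus of Saccharomyces cerevisiae. After pooling, the strains were competed in YPD at 37°C for 24 hours in six parallel replicates. Gene amplicons from the start population and each end population were read by 100-nucleotide paired-end sequencing, and Darwinian fitness relative to wild type was taken from genotype frequency changes. Genotypes needed ≥ 100 starting reads, and estimates < 0.5 were set to 0.5.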
Consider C5U G25C C29A, for which the yeast fitness is ≤ 0.5. C5U G25C A42U A69U: the yeast fitness was ≤ 0.5. Take C5U U19C C55A G58C: the yeast fitness is ≤ 0.5.

For the variant C5U C46G, the yeast fitness came to 0.93. In the case of C5U G6C, the yeast fitness came out at 0.818. For the variant C5U C34U C60U, the yeast fitness was ≤ 0.5. For C5U G52A, the yeast fitness was 0.697. Consider C5U G10C A15G G67U, for which the yeast fitness was ≤ 0.5. For the variant C5U G17A C66A, the yeast fitness was 0.522. For C5U G18C C22U G50A, the yeast fitness was 0.572.

As for C5U G58A C61U A70G, the yeast fitness worked out at 0.797. Regarding C5U G38C A65U, the yeast fitness is ≤ 0.5. For the variant C5U U32C C33U C62U A65G, the yeast fitness was ≤ 0.5. The figure for C5U U7G A14G C30A A65C is 0.704. In the case of C5U U32C A57C, the yeast fitness is 0.583. Take C5U G50C A70U: the yeast fitness amounted to 0.575.

Regarding C5U G10C C30G C34U A42C G52A, the yeast fitness is ≤ 0.5.

For the variant C5U G38C G39C A40G G44A C46G G52A, the yeast fitness was ≤ 0.5. On to C5U U7A A65C, for which the yeast fitness stood at 0.64. As to C5U C31U U47C, the yeast fitness came to 0.701. Regarding C5U G9C G52C U54C A69C, the yeast fitness is ≤ 0.5. Take G6A A14U A57G U59C: the yeast fitness was ≤ 0.5. The figure for C5U G18A A40U U47C is 0.501; for C5U G48A G51C it is ≤ 0.5.

As for C5U G39A A45C, the yeast fitness turned out to be 0.76. For C5U C34A C55G A69U, the yeast fitness was ≤ 0.5. With C5U G52C C66U, the yeast fitness worked out at 0.57. For C5U G41A, the yeast fitness stood at 0.906. As for C5U U16A G63A, the yeast fitness is ≤ 0.5.

As to C5U U16G A65G C66U, the yeast fitness was ≤ 0.5. Regarding G6A A14U A57G U64G, the yeast fitness is ≤ 0.5.

Turning to C5U U19C U26A C62A, the yeast fitness was ≤ 0.5. For the variant C5U U19G A37G C66U A69U, the yeast fitness worked out at 0.547. For the variant G6A A15G U54G C55U, the yeast fitness was ≤ 0.5.

For the variant G6A A20U C27A A57U C62A, the yeast fitness is ≤ 0.5. As for C5U U28G C29U G50C, the yeast fitness was ≤ 0.5.

Consider G6A A21G C46A C55U G56A, for which the yeast fitness was ≤ 0.5. As to C5U U47C G51A, the yeast fitness is 0.548. Turning to C5U C31U G41A U64C, the yeast fitness is ≤ 0.5. Consider C5U G18A U28A G56A C61G, for which the yeast fitness was determined as 0.626. Regarding C5U G44C G68C, the yeast fitness was 0.697. As for C5U G56A A65U, the yeast fitness turned out to be 0.854. Regarding C5U U7A C30A G58C, the yeast fitness was found to be 0.543.

With C5U C34G A37U C49G G56A, the yeast fitness was ≤ 0.5. As for C5U C33U, the yeast fitness was found to be 0.71. For the variant C5U G12C U32A U35A U54C, the yeast fitness is ≤ 0.5. Consider G6A A20G A45G, for which the yeast fitness stood at 0.803.

For C5U U19C, the yeast fitness stood at 0.963. Consider C5U G18C U26C C30U C31G A70C, for which the yeast fitness is ≤ 0.5. The figure for C5U G10A G12A U53A is ≤ 0.5; for G6A A15G U28G A42U G48A it is ≤ 0.5.

Take C5U U8A A21G C49U G63C: the yeast fitness is ≤ 0.5.

Turning to G6A A14U C31G G38A, the yeast fitness is ≤ 0.5.

As to G6A A20G C24U, the yeast fitness is 0.612. Regarding C5U U19C U28A C66U G68A, the yeast fitness is ≤ 0.5.

Turning to C5U U19C C24G C61A A70G, the yeast fitness is ≤ 0.5.

C5U G44C A45U: the yeast fitness worked out at 0.657. As to C5U G10A U16A A65G, the yeast fitness was ≤ 0.5. Consider C5U G6A C11A U19A A69U, for which the yeast fitness was ≤ 0.5.

As for C5U U13A C29G C31A G63C, the yeast fitness was found to be 0.533.

Take C5U U19A G48A: the yeast fitness is 0.741. Consider G6A A15U G23A, for which the yeast fitness was determined as 0.525. The figure for C5U G18A A40U U47C U53C G68A is ≤ 0.5; for G6A A20G A21G C29G it is ≤ 0.5.

Consider C5U G10A C66U, for which the yeast fitness amounted to 0.574.

On to C5U U8G U28C A36G, for which the yeast fitness was ≤ 0.5.

As to C5U U7C G68C, the yeast fitness is ≤ 0.5.

On to C5U G6A A15U A21G U54G, for which the yeast fitness is ≤ 0.5.

In the case of C5U G12A, the yeast fitness was determined as 0.959. As for C5U G12C, the yeast fitness turned out to be 0.818. Regarding G6A A20G C49A, the yeast fitness was 0.616. Turning to C5U U26A G48C A57G, the yeast fitness is ≤ 0.5. Turning to G6A A36U C66A G68C, the yeast fitness is ≤ 0.5.

Take G6A A14C A42U G63C: the yeast fitness is ≤ 0.5. Regarding C5U U19C A43U, the yeast fitness came to 1.09. The figure for C5U U47A is 1.06; for C5U G50A G63A it is 0.608. Take G6A A15C A36C A42U A43G C55G C61U: the yeast fitness was ≤ 0.5. Then C5U C34G U35C, with 0.533; and G6A A14U A15U C31G, with 0.668. Regarding C5U U16A G38A A42G U64G, the yeast fitness is ≤ 0.5.

Consider C5U G17A A40U A42C C49A C66A, for which the yeast fitness was 0.593. As to G6A A20C C46G, the yeast fitness was 0.696. Consider C5U G52A G63C, for which the yeast fitness is ≤ 0.5.

For the variant C5U U32G C33G, the yeast fitness is ≤ 0.5. Then C5U C49A C66U, with 0.551; and C5U U13A C27G A57C G67A A69U, with ≤ 0.5. Then C5U G25A U26A G56C A65C, with ≤ 0.5; and C5U U32G G63C C66U, with ≤ 0.5. Then C5U U16A C33U C49A, with ≤ 0.5; and C5U G18A A40U U47C G68A, with 0.617. For C5U G17U C29G C31G A36U A37C A69C, the yeast fitness was ≤ 0.5. With G6A A36G A43C A69C, the yeast fitness is ≤ 0.5. Regarding G6A A14G C49U, the yeast fitness came out at 0.57. As to C5U C62U, the yeast fitness is 1.03. Turning to C5U G17A A40U A42C C49A, the yeast fitness is 0.684. As to G6A A15C C22G A43C G50A, the yeast fitness was ≤ 0.5.

As for G6A A14G C31U A36G, the yeast fitness was ≤ 0.5.

On to C5U U32A C34A A65C, for which the yeast fitness is ≤ 0.5. On to C5U C61G G67U, for which the yeast fitness is ≤ 0.5. Then C5U C34U A40C, with ≤ 0.5. C5U G12A A40U A45G C60A G63A: the yeast fitness was ≤ 0.5.

On to C5U G17C C27U A65G, for which the yeast fitness was ≤ 0.5. On to G6A A15C C27A C61G U64C A70U, for which the yeast fitness was ≤ 0.5. Then C5U G50C G51C G56C G67A, with ≤ 0.5. As to C5U U47A G48C G51A, the yeast fitness was ≤ 0.5. As for C5U U7C C24A C61U, the yeast fitness is ≤ 0.5.

Regarding C5U G38C G41C C60G, the yeast fitness is ≤ 0.5. Regarding C5U C46G A65G, the yeast fitness is 0.661. Then C5U C34A C55U, with 0.529; and C5U U16A G23A G25C, with ≤ 0.5; and C5U U13A C24U A45C, with 0.671. For C5U G12A A45C, the yeast fitness came out at 0.782.

C5U G50C G67A: the yeast fitness was ≤ 0.5. With C5U U16G A43G G67C, the yeast fitness was ≤ 0.5. Regarding C5U G41A C55G C66U, the yeast fitness is ≤ 0.5. C5U G10A: the yeast fitness stood at 0.702. Regarding C5U G10C, the yeast fitness stood at 0.629.

With C5U G18A C30A G58A G68U, the yeast fitness worked out at 0.581. Take C5U G44A: the yeast fitness was 1.08. With C5U G12C G44C, the yeast fitness turned out to be 0.53. On to C5U G17C A21U A40G U47G G48C, for which the yeast fitness is ≤ 0.5. For the variant G6A A14U C55A, the yeast fitness worked out at 0.552.

C5U U13C C61U: the yeast fitness is 0.673. On to G6A A36C A37G G52A A70U, for which the yeast fitness was ≤ 0.5. C5U G52A C66U: the yeast fitness came to 0.584. On to C5U G51A G56A A65C, for which the yeast fitness was ≤ 0.5. As for C5U G10C C30A A36U A42C, the yeast fitness was ≤ 0.5.

For C5U G17C C29A C46G G56A, the yeast fitness was ≤ 0.5. Take C5U U8C C30G C31G A65C: the yeast fitness is ≤ 0.5.

Take C5U G48A C55U A65C: the yeast fitness amounted to 0.556. Take C5U U13A C62U A65C: the yeast fitness was ≤ 0.5. The figure for C5U C34A G67A is ≤ 0.5; for C5U G50C it is 0.699; for C5U U7C U26C U28C C29G C34A it is 0.659. Consider C5U C49U C66A G67A, for which the yeast fitness is ≤ 0.5.

Regarding G6A A20G C60G, the yeast fitness was ≤ 0.5. With C5U U16G A40G A42U G52A, the yeast fitness was ≤ 0.5. For C5U U35G A65U, the yeast fitness turned out to be 0.576. Then C5U U7A C62A A69G A70G, with ≤ 0.5; and C5U C61A G68A, with ≤ 0.5; and C5U U53G, with 0.617. Take C5U U35A G48C C61U: the yeast fitness came to 0.57. Then C5U U32C A70U, with 0.66; and C5U G17C U26G A69U, with ≤ 0.5. C5U G18C U26G: the yeast fitness was ≤ 0.5. Turning to C5U C55G A69U, the yeast fitness is ≤ 0.5.

For G6A A15G A65U, the yeast fitness amounted to 0.607. Take C5U U8C C27U G48A C62A C66U: the yeast fitness is ≤ 0.5. C5U G10C C27G U28C G39C C46G A65G: the yeast fitness was ≤ 0.5. For C5U U28C C29G C61U, the yeast fitness amounted to 0.563.

Regarding G6A A20C C66A, the yeast fitness was 0.549. G6A A15C U16A A21G U26A C30U C61A A69U: the yeast fitness is ≤ 0.5.

C5U G25A C49A A69U: the yeast fitness was ≤ 0.5. Turning to G6A A15C C27A C61G A70U, the yeast fitness was 0.579.

With C5U G10A A70U, the yeast fitness is 0.609. Turning to G6A A21C U47A C61A A70C, the yeast fitness was ≤ 0.5. With C5U G48A C55U C66U, the yeast fitness was found to be 0.521. As for C5U G6A A40C C46A, the yeast fitness is 0.578. C5U U28C C61U: the yeast fitness came out at 0.705. The figure for C5U U7C C24G C27A is ≤ 0.5; for G6A A14C A42U G56A G63C it is 0.511; for C5U C33U C62A it is 0.579.

Regarding C5U G9C G23A G50A A65U, the yeast fitness is ≤ 0.5. C5U U32C A42G: the yeast fitness amounted to 0.531. Then C5U G25C A42U, with 0.639; and C5U U19A G51C G58A, with ≤ 0.5.

The record behind these values is the RNAGym collection of RNA variant scans (doi:10.1126/science.aae0568).
